Most compounds without a hit are left out; they make up all but 3.7% or so of the library.
XBP1 UPR activ = activators of adaptive arm of unfolded protein response (XBP1); AID 463104; activation, % at 20 µM; 330,000 tested, 0.33% active; CHO-XBP1 luciferase reporter, IRE1-XBP1 UPR activation, luminescence; percent of tunicamycin response, DMSO as zero;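 active = versus positive control, 20 µM dose yields 30% or more activation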
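Test system: CHO-XBP1 luciferase reporter cells | Buffer or medium: Serum-containing F12 medium, 10% FBS | Schedule: 6 h compound exposure at 37 °C, 5% CO2 | Detection: Steady-Glo luciferase glow luminescence, 10 min after reagent addition | Read-out basis: Activation, % of tunicamycin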
CHOP UPR activ = apoptotic UPR (CHOP) activation. CHO-CHOP luciferase reporter, luminescence; percent of tunicamycin response over DMSO baseline. 330,000 tested, 0.34% active. activation, % at 10 µM. AID 449763;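 active = at 10 µM dose, activation of 40% or more, normalized to positive control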
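System: CHO-CHOP luciferase reporter cell line | Buffer or medium: F12 medium containing 10% fetal bovine serum | Doses: One dose, 10 µM in 0.5% DMSO | Times: 6 h compound exposure at 37 °C after overnight seeding | Signal: Luciferase luminescence | Read-out: % activation vs tunicamycin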
Dynein transport = blocks dynein driven cargo transport along microtubules | 3617.4 mouse cells, GR-EGFP nuclear translocation imaging; test concentration mostly 20 µM; stimulated with dexamethasone, 1 µM; hits give low values | z-score, hits read low | 220,000 tested, 0.47% active;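 active = plate z-score of nuclear minus cytoplasmic receptor signal below a set negative limit, without overly bright fluorescence or cell loss, cut at about -3.5 in these data, passing the limit was not always enough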;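 also: z-score of nuclear minus cytoplasmic ring GR-EGFP intensity difference per well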
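Medium: Induction medium lacking tetracycline, stripped serum | Probe or stimulus: 1.0 µM final dexamethasone stimulus | Schedule: 48 h induction, then 1 h compound, then 30 min agonist, 37 °C | Signal: Automated 10x imaging of fixed Hoechst-stained cells | Evaluation: Per-cell GR-EGFP intensity, nucleus versus surrounding cytoplasmic ring, well-averaged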
B2AR ag = agonists of human beta-2 adrenergic receptor inducing internalization | 340,000 tested, 0.43% active | P07550 | response, % (test concentration not listed) | Am2.2-beta2AR cells, FAP receptor internalization, flow cytometry | AID 504454;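 active = response above a set limit, near 3 SD of response in nonfluorescent compounds, cut at about 42% in these data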
Mdm2 ligase inh = Mdm2 E3 ligase (human) inhibition; AID 1230; Q00987; signal enhancement, % at 5 µM; cell-based MDM2 ubiquitination luciferase reporter, 2 h; 0 = plate control, 100 = twice control, blank-subtracted; 210,000 tested, 0.11% active;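 active = signal enhancement of 30% or more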;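 also: luminescence tracks abundance of the self-degrading MDM2-luciferase fusion protein; higher signal means inhibition of MDM2 E3 ligase activity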
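Assay system: stable mammalian line carrying autodegrading MDM2–luciferase fusion reporter; Input: 2000 cells in each well; Compound dosing: single-point 5 µM; Schedule: 2 h compound exposure at 37 °C; Signal: SteadyLite luciferase luminescence after 15 min room-temperature reagent incubation; Evaluation: % luminescence enhancement versus blank-corrected plate control mean; Benchmarks: plate controls and plate blanks.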
Mdm2-MdmX inh = disrupts the human Mdm2-MdmX interaction. O15151+Q00987. 330,000 tested, 3% active. AID 485346. SaOS-2 split-luciferase Mdm2/MdmX complementation, luminescence. inhibition, % at 8 µM;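 active = inhibition of at least 50% at 8 µM in the primary screen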
Target sequence (O15151 whole entry, looked up): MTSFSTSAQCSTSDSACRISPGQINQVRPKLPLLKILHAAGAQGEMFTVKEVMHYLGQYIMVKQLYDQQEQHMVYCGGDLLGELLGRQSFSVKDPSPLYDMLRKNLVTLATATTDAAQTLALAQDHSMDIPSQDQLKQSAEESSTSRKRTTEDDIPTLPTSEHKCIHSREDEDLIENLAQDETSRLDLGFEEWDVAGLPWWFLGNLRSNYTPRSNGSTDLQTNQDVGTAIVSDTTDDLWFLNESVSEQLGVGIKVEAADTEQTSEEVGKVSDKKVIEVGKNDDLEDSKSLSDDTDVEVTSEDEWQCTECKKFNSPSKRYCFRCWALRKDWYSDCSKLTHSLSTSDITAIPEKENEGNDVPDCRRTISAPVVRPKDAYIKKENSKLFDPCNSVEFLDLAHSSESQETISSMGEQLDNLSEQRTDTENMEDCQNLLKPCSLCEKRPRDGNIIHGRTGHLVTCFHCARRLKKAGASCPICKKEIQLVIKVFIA
Target sequence (Q00987 whole entry, looked up): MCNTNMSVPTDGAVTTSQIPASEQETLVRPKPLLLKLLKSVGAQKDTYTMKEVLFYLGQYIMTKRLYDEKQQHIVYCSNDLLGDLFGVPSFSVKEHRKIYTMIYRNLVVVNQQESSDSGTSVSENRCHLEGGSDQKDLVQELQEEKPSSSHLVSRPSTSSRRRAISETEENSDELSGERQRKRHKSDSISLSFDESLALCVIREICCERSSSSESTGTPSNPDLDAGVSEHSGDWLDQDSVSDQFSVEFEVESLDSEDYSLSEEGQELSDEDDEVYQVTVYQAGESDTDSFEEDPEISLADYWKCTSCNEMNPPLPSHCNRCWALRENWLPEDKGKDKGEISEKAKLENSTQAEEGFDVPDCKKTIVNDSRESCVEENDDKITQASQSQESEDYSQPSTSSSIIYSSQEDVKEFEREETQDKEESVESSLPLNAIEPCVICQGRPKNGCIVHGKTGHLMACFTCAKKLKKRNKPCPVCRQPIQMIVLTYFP
Mdm2-MdmX conf = confirmation of human Mdm2/MdmX interaction inhibitors. shares compounds with Mdm2-MdmX inh. 10,000 tested, 55% active. AID 489028. Mdm2-MdmX binding, luminescent assay. inhibition, % at 8 µM; in the data active = inhibition above about 40%
Full FLuc ctr = full-length luciferase inhibition in Mdm2/MdmX counter-screen; shares compounds with Mdm2-MdmX inh; SaOS-2 full-length luciferase counterscreen, luminescence; inhibition, % at 8 µM; 6,200 tested, 77% active;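 active = mean inhibition at 8 µM reaching about 37%, which flags the compound as non-specific, limit read from the data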;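 also: p53-null SaOS-2 cells with luciferase driven by a doxycycline-inducible promoter; compound on cells about two nights before reading with doxycycline added after day one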
Numbers stand for hits.

`CC1(c2ccccc2)NC(=O)N(NC(=O)COC(=O)c2cc(Br)ccc2O)C1=O` (centres undefined) gave XBP1 UPR activ inactive, CHOP UPR activ inactive, B2AR ag inactive and Mdm2-MdmX inh inactive.
CCOc1ccc(C(=O)NCCN2CCCCC2)c(OCC)c1 was read as XBP1 UPR activ inactive, CHOP UPR activ inactive, B2AR ag inactive and Mdm2-MdmX inh inactive.
CCOC(=O)c1[nH]c(COC(=O)c2ccccc2NC(=O)c2ccco2)c(C(=O)OCC)c1C was read as XBP1 UPR activ inactive, CHOP UPR activ inactive, Dynein transport inactive, B2AR ag inactive, Mdm2 ligase inh inactive and Mdm2-MdmX inh inactive.
`CC1CCCCN1C(=O)c1ccc(C(=O)c2ccccc2)cc1` (centres undefined) gave XBP1 UPR activ inactive, CHOP UPR activ inactive, B2AR ag inactive and Mdm2-MdmX inh inactive.
`Cn1c(N2CCN(C(c3ccccc3)c3ccccc3)CC2)nc2c1c(=O)[nH]c(=O)n2C` gave XBP1 UPR activ inactive, CHOP UPR activ inactive, B2AR ag inactive, Mdm2-MdmX inh 60.3, Mdm2-MdmX conf 58.3 and Full FLuc ctr 87.2.
`CCCCCn1c(N2CCC(Cc3ccccc3)CC2)nc2c1c(=O)[nH]c(=O)n2C` gave XBP1 UPR activ inactive, CHOP UPR activ inactive, Dynein transport inactive, B2AR ag inactive, Mdm2-MdmX inh 57.8 and Mdm2-MdmX conf inactive.
FC(F)(F)c1ccc(C2[C@H]3CN(Cc4ccc(-c5ccccc5)cc4)[C@H](c4ccccc4)C34CC2(c2cccnc2)C4)cc1 (some centres undefined) was read as XBP1 UPR activ inactive, CHOP UPR activ inactive, Dynein transport inactive, Mdm2 ligase inh inactive, Mdm2-MdmX inh 53.5, Mdm2-MdmX conf inactive and Full FLuc ctr 58.5.
`CC(C)c1ccc(-c2nc3ccccc3s2)cc1` gave XBP1 UPR activ inactive, CHOP UPR activ inactive, Dynein transport inactive, B2AR ag inactive, Mdm2 ligase inh inactive, Mdm2-MdmX inh 87, Mdm2-MdmX conf 88 and Full FLuc ctr inactive.
O=C1c2cccc3cc([N+](=O)[O-])cc(c23)C(=O)N1CCN1CCCC1 was read as XBP1 UPR activ inactive, CHOP UPR activ inactive, Dynein transport inactive, B2AR ag inactive, Mdm2 ligase inh inactive, Mdm2-MdmX inh 90.0, Mdm2-MdmX conf 95.8 and Full FLuc ctr 52.6.
Cc1nc2c(-c3ccccc3)c(C)[nH]n2c(=O)c1Cc1ccccc1 was read as XBP1 UPR activ inactive, CHOP UPR activ inactive, Dynein transport inactive, B2AR ag inactive, Mdm2 ligase inh inactive and Mdm2-MdmX inh inactive.
COc1cccc(N2CC(O)=C(c3nc4ccccc4s3)C2=N)c1 was read as XBP1 UPR activ inactive, CHOP UPR activ inactive, Dynein transport inactive, B2AR ag inactive, Mdm2 ligase inh inactive, Mdm2-MdmX inh 70, Mdm2-MdmX conf 57 and Full FLuc ctr 111.
Screening Oc1ccc(CN2CCCCC2)c2cccnc12 returned XBP1 UPR activ inactive, CHOP UPR activ inactive, Dynein transport inactive, B2AR ag inactive, Mdm2 ligase inh inactive and Mdm2-MdmX inh inactive.
Screening O=c1[nH]c(=O)n(Cc2ccco2)c2c1C(C(F)(F)F)(C(F)(F)F)N=C(c1ccc(F)cc1)N2 returned XBP1 UPR activ inactive, CHOP UPR activ inactive, Dynein transport inactive, B2AR ag inactive, Mdm2 ligase inh inactive, Mdm2-MdmX inh 65, Mdm2-MdmX conf 84 and Full FLuc ctr 58.
`COc1ccc(C(=O)/C=C/c2cc(OC)c(O)c(OC)c2)c(F)c1` gave XBP1 UPR activ inactive, CHOP UPR activ inactive, Dynein transport inactive, B2AR ag inactive, Mdm2 ligase inh inactive, Mdm2-MdmX inh 51 and Mdm2-MdmX conf inactive.
For COc1cc(C(=O)Nc2ccc(C)cc2)c2ccccc2n1 the results were XBP1 UPR activ inactive, CHOP UPR activ inactive, B2AR ag inactive, Mdm2-MdmX inh 64, Mdm2-MdmX conf 48 and Full FLuc ctr 84.
For N#Cc1c(Oc2ccc3ccccc3c2)sc(C(=O)c2ccccc2)c1N the results were XBP1 UPR activ inactive, CHOP UPR activ inactive, Dynein transport inactive, B2AR ag inactive, Mdm2 ligase inh inactive, Mdm2-MdmX inh 75 and Mdm2-MdmX conf inactive.
For CCc1ccc(NC(=O)C2=CC(c3cccs3)=NS(=O)(=O)N2C)cc1 the results were XBP1 UPR activ inactive, CHOP UPR activ inactive, B2AR ag inactive, Mdm2-MdmX inh 72, Mdm2-MdmX conf 57 and Full FLuc ctr 44.
Screening COc1ccc(S(=O)(=O)Nc2cccc3c2O[C@H](CN(C)C(=O)Nc2ccc(C(F)(F)F)cc2)[C@@H](C)CN([C@H](C)CO)C3=O)cc1 returned XBP1 UPR activ inactive, CHOP UPR activ inactive, B2AR ag inactive and Mdm2-MdmX inh inactive.
Screening Cc1ccc(/C=C2/NC(=O)N(Cc3ccccc3)C2=O)o1 returned XBP1 UPR activ inactive, CHOP UPR activ inactive, Dynein transport inactive, B2AR ag inactive, Mdm2 ligase inh inactive and Mdm2-MdmX inh inactive.
For CCN(CC)CCCN(C(=O)c1cccc(C)c1)c1nc(-c2ccc(OC)cc2)cs1 the results were XBP1 UPR activ inactive, CHOP UPR activ inactive, B2AR ag inactive, Mdm2-MdmX inh 56, Mdm2-MdmX conf inactive and Full FLuc ctr 84.
Screening CC(=O)Nc1nc2cc3c(cc2s1)OCO3 returned XBP1 UPR activ inactive, CHOP UPR activ inactive, Dynein transport inactive, B2AR ag inactive, Mdm2 ligase inh inactive and Mdm2-MdmX inh inactive.
Screening C/C=C(\C)C(=O)NCCN1C2=NC[C@H](Cc3ccccc3)N2C[C@@H]1Cc1ccc(OC)cc1 returned XBP1 UPR activ inactive, CHOP UPR activ inactive, B2AR ag inactive and Mdm2-MdmX inh inactive.
For COc1ccc(Nc2nc(N)nc(CCl)n2)cc1 the results were XBP1 UPR activ inactive, CHOP UPR activ inactive, Dynein transport inactive, B2AR ag inactive, Mdm2 ligase inh inactive, Mdm2-MdmX inh 87, Mdm2-MdmX conf 87 and Full FLuc ctr 52.

Compound activity deposited in PubChem by several laboratories.
